We go through two compounds from ChEMBL document CHEMBL1127046, “Antitumor agents. 3. Synthesis and biological activity of 4 beta-alkyl derivatives containing hydroxy, amino, and amido groups of 4'-O-demethyl-4-desoxypodophyllotoxin as antitumor agents” (J Med Chem, 1993).

Where only a bound is given, the exact number is not on record here.

The subject of experiment [1] is L1210. The experiment in a line: Increase in life span at the dose of 2.5 (mg/kg/day). Format: functional, Mus musculus.
In experiment [2] the test system is P388. The experiment in a line: Cytotoxicity against P388 leukemia. Format: functional, cell-based. To be noted: Mus musculus.
A short description of experiment [3]: Inhibition of DNA topoisomerase II from rat liver measured as 50% reduction in the amount of minicircle DNA relative to the control.
Experiment [4] deals with Tubulin (Bos taurus, UniProt Q6B856+Q862L2+Q862F3). The experiment in a line: Drug concentration needed to produce a 50% reduction of bovine brain tubulin polymerization relative to the control.
The subject of experiment [5] is ACHN. As to the kind of experiment: Inhibition of growth of renal cancer ACHN cell line. It counts as functional. To be noted: Homo sapiens, read-out: ED50 (the source's name). In outline:
(§1)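 Human tumour cell lines plated and grown 24 h in a CO2 incubator, then exposed to compound for 96 or 4 h. Cells counted by hemocytometer. IC50 is the concentration giving 50% reduction in cell number versus untreated control.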

Experiment [6] concerns A549. As to the kind of experiment: Inhibition of growth of lung non-small cell carcinoma A-549 cell line. It counts as functional. Particulars: Homo sapiens, read-out: ED50 (the source's name). In outline:
(§2)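 Cells were seeded and cultured for 24 h, then exposed to drug for 96 or 4 h. Cells were counted by hemocytometer. IC50 is the concentration giving a 50% reduction in cell number relative to control.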

The nature of experiment [7]: Inhibition of growth of colon carcinoma COLO 2-1 cell line. It counts as functional. Particulars: Homo sapiens, read-out: ED50 (the source's name). The method in brief:
as §2

Experiment [8] deals with COLO 320DM. As to the kind of experiment: Inhibition of growth of colon carcinoma COLO 320DM cell line. It counts as functional. To be noted: Homo sapiens, read-out: ED50 (the source's name). The method in brief: as §2
For experiment [9], the species on record is Homo sapiens. The experiment in a line: Inhibition of growth of hepatoma HLE cell line. Format: functional. Particulars: read-out: ED50 (the source's name). In outline: as §2
Experiment [10] can be described thus: Inhibition of growth of renal cancer G-402 cell line. It counts as functional. To be noted: Homo sapiens, read-out: ED50 (the source's name). The method in brief: as §1
Experiment [11] can be described thus: Inhibition of growth of hepatoma HLF cell line. Format: functional. To be noted: Homo sapiens, read-out: ED50 (the source's name). In outline:
as §2

Experiment [12] deals with L1210. The experiment in a line: The number of mice survived for 30 days at the dose of 2.5 (mg/kg/day). Format: functional, Mus musculus.
In experiment [13] the test system is L1210. The experiment in a line: Antitumor activity in vivo expressed as the percentage increase in life span at the dose of 2.5 (mg/kg/day). Format: functional, Mus musculus.
The subject of experiment [14] is Lewis lung carcinoma cell line. As to the kind of experiment: Antitumor activity in vivo expressed as the percentage increase in life span at the lewis lung dose of 0.77 (mg/kg/day). Format: functional, Mus musculus.
Experiment [15] concerns Lewis lung carcinoma cell line. The experiment in a line: Antitumor activity in vivo expressed as the percentage increase in life span at the lewis lung dose of 1.3 (mg/kg/day). It counts as functional, Mus musculus.
The test system of experiment [16] is Lewis lung carcinoma cell line. The experiment in a line: Antitumor activity in vivo expressed as the percentage increase in life span at the lewis lung dose of 2.3 (mg/kg/day). Format: functional, Mus musculus.
Experiment [17] relates to Lewis lung carcinoma cell line. The experiment in a line: Antitumor activity in vivo expressed as the percentage increase in life span at the lewis lung dose of 4 (mg/kg/day). Format: functional, Mus musculus.
The test system of experiment [18] is Lewis lung carcinoma cell line. The experiment in a line: Mean body weight change after inoculation of 3.2 x 10 e 5 cells iv and administration of compounds iv from days 1-5 at the dose of 0.77 (mg/kg/day). It counts as functional, Mus musculus. The method in brief:
(§3)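 Male BDF1 mice (5 weeks) given 3.2 x 10^5 Lewis lung carcinoma cells iv on day 0, then dosed iv on days 1–5. Seven mice per group, 14 controls. Mean body weight change (g) taken from day 0 to day 6.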

For experiment [19], the system named is Lewis lung carcinoma cell line. The experiment in a line: Mean body weight change after inoculation of 3.2 x 10 e 5 cells iv and administration of compounds iv from days 1-5 at the dose of 1.3 (mg/kg/day). Format: functional, Mus musculus. In outline:
as §3

Experiment [20] concerns Lewis lung carcinoma cell line. The experiment in a line: Mean body weight change after inoculation of 3.2 x 10 e 5 cells iv and administration of compounds iv from days 1-5 at the dose of 2.3 (mg/kg/day). Format: functional, Mus musculus. The method in brief: as §3
Experiment [21] deals with Lewis lung carcinoma cell line. As to the kind of experiment: Percentage inhibition of tumor growth at the dose of 2.3 (mg/kg/ day). Format: functional, Mus musculus. In outline:
(§4)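 Lewis lung carcinoma fragments (2 mm3) implanted sc into male BDF1 mice (5 weeks) on day 0. Compound given iv on days 4–8, in saline or saline with 3.5% DMSO and 6.5% Tween 80. Seven mice per group, 10 controls. Percent inhibition from mean tumour weight versus control on day 17; p<0.05, 0.01 or 0.001 versus control.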

Experiment [22] has as its system Lewis lung carcinoma cell line. The experiment in a line: Percentage inhibition of tumor growth at the dose of 4 (mg/kg/ day). It counts as functional, Mus musculus. In outline:
as §4

Experiment [23] deals with Lewis lung carcinoma cell line. As to the kind of experiment: Mean body weight change after inoculation of 3.2 x 10 e 5 cells iv and administration of compounds iv from days 1-5 at the dose of 4 (mg/kg/day). It counts as functional, Mus musculus. The method in brief:
as §3

Experiment [24] relates to P388. As to the kind of experiment: Increased life span at the P388 dose of 0.8 (mg/kg/day). It counts as functional, Mus musculus. In outline: (§5)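 P388 leukaemia, 1 × 10^6 cells given sc to male CDF1 mice (5 weeks old) on day 0. Drug was dosed iv on days 1–5 in saline with 3.5% DMSO and 6.5% Tween 80. Groups had 7 mice; controls had 10. ILS was calculated from mean survival time of treated versus control mice, excluding 30-day survivors.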

In experiment [25] the test system is P388. As to the kind of experiment: Increased life span at the P388 dose of 1.3 (mg/kg/day). Format: functional, Mus musculus. The method in brief:
as §5

Experiment [26] can be described thus: Inhibition of growth of lung non-small cell carcinoma PC-7 cell line. Particulars: Homo sapiens, read-out: ED50 (the source's name). Format: functional. The method in brief:
as §2

Experiment [27] can be described thus: Inhibition of growth of lung small cell carcinoma RERF-LC-MA cell line. Format: functional. Particulars: Homo sapiens; read-out: ED50 (the source's name). In outline: as §2
For experiment [28], the system named is SBC-3. As to the kind of experiment: Inhibition of growth of lung small cell carcinoma SBC-3 cell line. Format: functional. To be noted: Homo sapiens, read-out: ED50 (the source's name). In outline:
as §1

The subject of experiment [29] is P388. The experiment in a line: Increased life span at the P388 dose of 2.3 (mg/kg/day). It counts as functional, Mus musculus. The method in brief:
as §5

As usually defined, the IC50 is the concentration at which inhibition is half-maximal. Low values mean greater potency, high ones weaker potency. `COc1cc([C@@H]2c3cc4c(cc3[C@@H](CCN(C)C)C3COC(=O)[C@@H]32)OCO4)cc(OC)c1O.Cl` (some centres not stated) came in with an ILS max in experiment [1] of 67%. The IC50 is 0.06 µM in experiment [2], 36.7 µM in [3] and over 100 µM in [4].
The Inhibition is the percentage by which the read-out fell short of the control. A low value points to little suppression. As to `COc1cc([C@@H]2c3cc4c(cc3[C@@H](CCN(C)CCN(C)C)C3COC(=O)[C@@H]32)OCO4)cc(OC)c1O.Cl.Cl` (some centres not stated), the EC50 in experiment [5] was 2 µg/mL; in experiment [6] it was 0.82 µg/mL; in experiment [7], 13 µg/mL; in [8] it was 2 µg/mL; in experiment [9], 0.23 µg/mL; in [10], 0.33 µg/mL. Also, the EC50 was 2.8 µg/mL in experiment [11], 3.5 µg/mL in experiment [26], 14 µg/mL in [27] and 0.41 µg/mL in [28]. The same compound registered a Survivors in experiment [12] of 6. In addition, the ILS max in [13] came out at 103%; in [14], 38%; in experiment [15], 72%; in experiment [16] it was 90%; in experiment [17] it was 209%; in experiment [24], 116%. The figures for the ILS max in [25] and in experiment [29] were 196% and 236%, respectively. The bwc in experiment [18] is 0.44 g; in [19], 0.2 g; in experiment [20], -0.7 g; in experiment [23] it was -2.9 g. The Inhibition in experiment [21] came out at 51%; in experiment [22] it was 95%. For the same compound, the IC50 in experiment [2] is 0.001 µM; in experiment [3] it was 32.5 µM; in [4], over 99 µM.
